Measurements as given in ChEMBL document CHEMBL1269007, “Synthesis and biological evaluation of Apogossypolone derivatives as pan-active inhibitors of antiapoptotic B-cell lymphoma/leukemia-2 (Bcl-2) family proteins” (J Med Chem, 2010).
pIC50, pKd, pKi: −log10 of the molar value. “And” between values parts separate entries of the source, which are not always exact repeats. Identical values can stand only once. The source made the active and inactive calls. No cut-off for these calls is given here.

Legend:
Bcl-2-like protein 1 [1] = target: T1, Bcl-2-like protein 1 (Homo sapiens, UniProt Q07817); test: Binding affinity Bcl-xL at 200 uM by one-dimensional 1H nuclear magnetic resonance spectroscopy
T1 sequence (Q07817 whole entry): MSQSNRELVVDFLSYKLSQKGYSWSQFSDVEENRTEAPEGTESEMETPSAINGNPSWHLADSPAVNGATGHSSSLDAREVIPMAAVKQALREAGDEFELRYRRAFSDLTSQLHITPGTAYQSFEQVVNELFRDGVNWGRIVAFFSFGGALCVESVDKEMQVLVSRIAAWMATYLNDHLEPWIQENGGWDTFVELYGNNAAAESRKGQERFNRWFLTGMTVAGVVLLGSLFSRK

Bcl-2-like protein 1 [2] = target: T1, Bcl-2-like protein 1; test: Displacement of F-BakBH3 from Bcl-xL after 30 mins by fluorescence polarization assay
In short: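 GST-Bcl-XL ΔTM (100 nM) preincubated with varying compound concentrations in PBS pH 7.4 for 10 min at room temperature. FITC-labelled Bak BH3 peptide (2.5 μL of 100 nM stock) then added. Polarization read at 480/535 nm after 30 min at room temperature. Wild-type and mutant Bak BH3 peptides served as plate controls. IC50 from sigmoidal dose-response fit; mean of three independent experiments ± SE.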

Bcl-2-related protein A1 = target: T2, Bcl-2-related protein A1 (Homo sapiens, UniProt Q16548); test: Displacement of F-BakBH3 from Bfl-1 after 30 mins by fluorescence polarization assay
T2 sequence (Q16548 whole entry): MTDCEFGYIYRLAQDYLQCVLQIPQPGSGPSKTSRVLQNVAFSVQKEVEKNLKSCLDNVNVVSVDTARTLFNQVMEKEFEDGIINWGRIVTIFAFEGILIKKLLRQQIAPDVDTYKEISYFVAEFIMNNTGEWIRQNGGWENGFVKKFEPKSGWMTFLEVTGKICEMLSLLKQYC

Bcl-2-like protein 1 [3] = target: T1, Bcl-2-like protein 1; test: Binding affinity Bcl-xL by isothermal titration calorimetry assay
[4] = Metabolic stability of the compound in rat plasma after 40 mins; assay type: ADME, cell-free; conditions: read-out: Stability
[5] = Metabolic stability of the compound in rat microsomes after 40 mins; assay type: ADME, Microsome; conditions: read-out: Stability
Mus musculus [6] = test: Reduction of spleen weight in ip dosed human Bcl2 expressing B6 transgenic BALB/c mouse administered as single dose after 24 hrs; assay type: functional, organism-based
Mus musculus [7] = test: Toxicity in human Bcl2 expressing B6 transgenic BALB/c mouse assessed as mortality at 60 umol/kg, ip administered as single dose after 24 hrs; assay type: organism-based; conditions: in vivo
In short: (§1)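 Age- and sex-matched B6 Bcl2 transgenic mice (human BCL-2/IgH minigene on Balb/c background, no aggressive lymphoma yet) given a single i.p. injection of compound in 500 μL ethanol:Cremophor EL:saline 10:10:80. Controls received vehicle. Animals sacrificed at 24 h with Avertin; spleen removed and weighed.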

Mus musculus [8] = test: Toxicity in human Bcl2 expressing B6 transgenic BALB/c mouse assessed as mortality at 30 umol/kg, ip administered as single dose after 24 hrs; assay type: organism-based; conditions: in vivo; in short: as §1
Mus musculus [9] = test: Reduction of spleen weight in human Bcl2 expressing B6 transgenic BALB/c mouse at 30 umol/kg, ip administered as single dose after 24 hrs; assay type: functional; design: scale not given: the % may be the effect or the level left
Mus musculus [10] = test: Toxicity in human PPC1 cells xenografted nude mouse assessed as mortality at 25 mg/kg, ip administered weekly 3 times; assay type: organism-based, PPC-1; design: dose 25 mg/kg, route intraperitoneal; conditions: in vivo
In short: (§2)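 PPC-1 flank xenografts (5×10^6 cells s.c.) in female 6-week-old nude mice, size-matched at 200 mm³, 6 per group. Compound given i.p. three times in the first week in ethanol:Cremophor EL:saline 10:10:80 (500 μL); controls got saline. Survival and body weight monitored during week 1.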

[11] = target: Apoptosis regulator Bcl-2 (Homo sapiens, UniProt P10415); test: Displacement of FITC-Bim BH3 peptide from Bcl-2 after 10 mins by fluorescence polarization assay
Apoptosis regulator Bcl-2, sequence (P10415 whole entry): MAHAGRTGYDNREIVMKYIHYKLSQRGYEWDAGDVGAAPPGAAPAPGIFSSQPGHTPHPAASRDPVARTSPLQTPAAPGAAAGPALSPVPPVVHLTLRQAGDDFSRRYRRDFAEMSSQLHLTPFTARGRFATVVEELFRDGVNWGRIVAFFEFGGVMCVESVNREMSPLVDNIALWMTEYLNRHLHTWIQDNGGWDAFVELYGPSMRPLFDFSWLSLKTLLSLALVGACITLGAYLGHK

[12] = target: Induced myeloid leukemia cell differentiation protein Mcl-1 (Homo sapiens, UniProt Q07820); test: Displacement of FITC-Bim BH3 peptide from Mcl-1 after 10 mins by fluorescence polarization assay
Induced myeloid leukemia cell differentiation protein Mcl-1, sequence (Q07820 whole entry): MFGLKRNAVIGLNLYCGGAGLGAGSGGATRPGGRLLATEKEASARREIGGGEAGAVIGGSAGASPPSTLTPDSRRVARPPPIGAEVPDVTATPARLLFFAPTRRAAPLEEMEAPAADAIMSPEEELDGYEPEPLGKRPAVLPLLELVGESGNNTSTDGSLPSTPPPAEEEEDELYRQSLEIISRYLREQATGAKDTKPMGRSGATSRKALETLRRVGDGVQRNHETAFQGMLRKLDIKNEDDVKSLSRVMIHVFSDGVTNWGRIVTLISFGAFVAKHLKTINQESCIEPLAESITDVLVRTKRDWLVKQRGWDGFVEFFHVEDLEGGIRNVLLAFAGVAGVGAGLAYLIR

BP3 = test: Induction of apoptosis in human BP3 cells expressing high level of Bfl-1 and Mcl-1 after 24 hrs by annexin V-FITC and propidium iodide staining; assay type: functional, cell-based
RS4-11 = test: Induction of apoptosis in human RS4:11 cells expressing high level of Bcl-2 and Bcl-xL after 24 hrs by annexin V-FITC and propidium iodide staining; assay type: functional, cell-based
Homo sapiens = organism: Homo sapiens; test: Induction of apoptosis in human CLL after 24 hrs by annexin V-FITC and propidium iodide staining; assay type: functional
In short: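 Freshly isolated primary leukaemic cells from CLL patients cultured in RPMI 1640 with 10% FBS and penicillin/streptomycin with various compound concentrations for 1 day. Annexin V-FITC/propidium iodide staining read by flow cytometry; annexin-V-negative, PI-negative cells counted as viable; LD50 derived from dose-response.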

Mus musculus [13] = test: Reduction of spleen weight in human Bcl2 expressing B6 transgenic BALB/c mouse at 60 umol/kg, ip administered as single dose after 24 hrs; assay type: functional; design: scale not given: the % may be the effect or the level left
Mus musculus [14] = test: Toxicity in human Bcl2 expressing B6 transgenic BALB/c mouse up to 120 umol/kg, ip administered as single dose after 24 hrs; assay type: organism-based; conditions: in vivo
In short: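 B6 Bcl-2 transgenic Balb/c mice, age- and sex-matched, given one intraperitoneal dose (60 or 120 μmol/kg, also 30 μmol/kg) in ethanol:Cremophor EL:saline 10:10:80, 500 μL; survival and signs of toxicity observed over 24 h before sacrifice.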

Mus musculus [15] = test: Reduction of spleen weight in human Bcl2 expressing B6 transgenic BALB/c mouse at 60 umol/kg, ip administered as single dose after 24 hrs relative to control; assay type: functional; design: scale not given: the % may be the effect or the level left
Mus musculus [16] = test: Toxicity in human Bcl2 expressing B6 transgenic BALB/c mouse assessed as weight loss up to 120 umol/kg, ip administered as single dose after 24 hrs; assay type: organism-based; conditions: in vivo
PPC-1 [17] = test: Antitumor activity against human PPC1 cells xenografted in nude mouse assessed as tumor regression at 50 mg/kg, ip administered weekly 3 times; assay type: functional, organism-based; design: dose 50 mg/kg
In short: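 Female 6-week-old nude mice given 5×10^6 cells in 0.2 ml PBS subcutaneously in the flank; tumours size-matched at 200 mm³, 6 mice/group. Intraperitoneal injections in ethanol:Cremophor EL:saline 10:10:80 (500 μL), three times week 1, twice week 2, once week 3; controls received saline. Caliper volume (length×width²/2) two to three times weekly; T/C% = mean treated/mean control volume.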

Mus musculus [18] = test: Toxicity in human PPC1 cells xenografted nude mouse assessed as weight loss at 50 mg/kg, ip administered weekly 3 times; assay type: organism-based, PPC-1; design: dose 50 mg/kg, route intraperitoneal; conditions: in vivo
In short: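 Nude mice carrying subcutaneous flank xenografts (5×10^6 cells), size-matched at 200 mm³, 6 per group. Dosed intraperitoneally in ethanol:Cremophor EL:saline 10:10:80, three times in week 1, twice in week 2, once in week 3; saline controls. Body weight followed over treatment and reported as average percentage loss.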

Mus musculus [19] = test: Toxicity in human PPC1 cells xenografted nude mouse assessed as mortality at 50 mg/kg, ip administered weekly 3 times; assay type: organism-based, PPC-1; design: dose 50 mg/kg, route intraperitoneal; conditions: in vivo; in short: as §2
PPC-1 [20] = test: Antitumor activity against human PPC1 cells xenografted in nude mouse assessed as tumor regression at 50 mg/kg, ip administered 5 times measured on after 2 weeks relative to control; assay type: functional; conditions: route intraperitoneal
In short: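 Female 6-week-old nude mice injected s.c. in the flank with 5×10^6 PPC-1 cells in 0.2 ml PBS; size-matched at 200 mm³, 6 per group. Compound given i.p. in ethanol:Cremophor EL:saline 10:10:80 (500 μL), three times in week 1, twice in week 2, once in week 3; controls got saline. Caliper volume (length × width²/2) 2–3 times weekly; T/C% = mean treated volume / mean control volume.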

In the case of `CC1=C(C2=C(C)C(=O)c3c(cc(O)c(O)c3Cc3ccccc3)C2=O)C(=O)c2cc(O)c(O)c(Cc3ccccc3)c2C1=O`, the Activity (Bcl-2-like protein 1 [1]) was “Active”, the pIC50 (Bcl-2-like protein 1 [2]) was 6.47 and the pKi (Bcl-2-like protein 1 [2]) was 6.64. It also gave a pIC50 (Bcl-2-related protein A1) of 6.19, a pKi (Bcl-2-related protein A1) of 6.37 and a pKd (Bcl-2-like protein 1 [3]) of 6.35. For the same molecule, the remaining at 40 min [4] was 95%, the remaining at 40 min [5] was 91% and the Activity (Mus musculus [6]) was “Dose-dependent effect”. For the same molecule, the Activity (Mus musculus [7]) was “Toxic”, the Activity (Mus musculus [8]) was “Non-toxic” and the Activity (Mus musculus [9]) was 86%. The Activity (Mus musculus [10]) was “Toxic”, the pIC50 [11] was 6.54 and the pKi [11] was 6.72. It also gave a pIC50 [12] of 6.62 and a pKi [12] of 6.80.

For `CC1=C(C2=C(C)C(=O)c3c(cc(O)c(O)c3CCc3ccc(C)cc3)C2=O)C(=O)c2cc(O)c(O)c(CCc3ccc(C)cc3)c2C1=O`, the Activity (Bcl-2-like protein 1 [1]) was “Active”, the pIC50 (Bcl-2-like protein 1 [2]) was 5.51 and the pKi (Bcl-2-like protein 1 [2]) was 5.68. The pKd (Bcl-2-like protein 1 [3]) was 5.60, the remaining at 40 min [4] was 86% and the Activity (BP3) was “Dose-dependent effect”. For the same molecule, the Activity (RS4-11) was “Dose-dependent effect”, the Activity (Mus musculus [6]) was “Dose-dependent effect” and the Activity (Homo sapiens) was “Dose-dependent effect”. For the same molecule, the LD50 (Homo sapiens) was 10 µM, the Activity (Mus musculus [13]) was 30% and the Activity (Mus musculus [14]) was “Non-toxic”. The Activity (Mus musculus [15]) was 60%, the Activity (Mus musculus [16]) was 5% and the Activity (PPC-1 [17]) was “Active”. The Activity (Mus musculus [18]) was 5% and 6.8%, the Activity (Mus musculus [19]) was “Non-toxic” and the Activity (PPC-1 [20]) was 33%. It also gave a pIC50 [11] of 5.51, a pKi [11] of 5.68 and a pIC50 [12] of 5.69. For the same molecule, the pKi [12] was 5.86.

In the case of `CC1=C(C2=C(C)C(=O)c3c(cc(O)c(O)c3C(C)C)C2=O)C(=O)c2cc(O)c(O)c(C(C)C)c2C1=O`, the Activity (Bcl-2-like protein 1 [1]) was “Active”, the pKi (Bcl-2-like protein 1 [2]) was 6.38 and the pKi (Bcl-2-related protein A1) was 5.83. The remaining at 40 min [4] was 77%, the Activity (BP3) was “Dose-dependent effect” and the Activity (RS4-11) was “Dose-dependent effect”. The Activity (Mus musculus [6]) was “Dose-dependent effect”, the LD50 (Homo sapiens) was over 30 µM and the Activity (Mus musculus [13]) was 20%. For the same molecule, the Activity (PPC-1 [17]) was “Active”, the Activity (Mus musculus [18]) was 9.3% and the Activity (PPC-1 [20]) was 65%. The pKi [11] was 6.60 and the pKi [12] was 6.37.
